Experimental data taken from ChEMBL document CHEMBL1287679, “Tuning hydrophobicity of highly cationic tetradecameric Gramicidin S analogues using adamantane amino acids” (Bioorg Med Chem, 2010).
Converted amounts (≈) assume the structure as drawn. Where a SMILES comes first, the peptide text is derived from it. [ ]: non-standard residue; d: D form. Gly(1-adamantyl) = N[C@H](C(=O)O)C12CC3CC(CC(C3)C1)C2; Orn = NCCC[C@H](N)C(=O)O

Experiments:
[1] = system: Staphylococcus aureus; assay: Antimicrobial activity against methicillin-resistant Staphylococcus aureus ATCC 43300 by broth dilution method; assay type: functional
Method in brief: (§1)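 Frozen (−70 °C) stocks grown at 35 °C on Columbia sheep-blood agar, suspended in physiological saline to OD595 0.1, diluted 100×; 2 µL inoculum into 50 µL cation-adjusted Mueller Hinton II broth in 96-well plates. Peptides dissolved in methanol (4 g/L), diluted in water, two-fold serial dilutions in broth (64–1 mg/L). Incubation at 35 °C, 24–48 h; MIC = lowest concentration inhibiting growth.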

[2] = system: Staphylococcus epidermidis; assay: Antimicrobial activity against Staphylococcus epidermidis ATCC 12228 by broth dilution method; assay type: functional
Method in brief: (§2)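 Stored at −70 °C, grown at 35 °C on Columbia sheep-blood agar, then suspended in physiological saline to OD 0.1 AU at 595 nm and diluted 100× in saline. 2 µL inoculum was added to 50 µL cation-adjusted Mueller Hinton II broth. Peptides in methanol (4 g/L stock) were diluted in water, then two-fold in broth (64–1 mg/L). Incubation was 35 °C for 24–48 h. MIC is the lowest concentration inhibiting growth.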

[3] = system: Staphylococcus aureus; assay: Antimicrobial activity against Staphylococcus aureus ATCC 29213 by broth dilution method; assay type: functional; method in brief: as §1
[4] = system: Staphylococcus aureus; assay: Antimicrobial activity against methicillin-resistant Staphylococcus aureus N133 by broth dilution method; assay type: functional; method in brief: as §1
[5] = system: Escherichia coli; assay: Antimicrobial activity against Escherichia coli ATCC 25922 by broth dilution method; assay type: functional; method in brief: as §2
[6] = system: Bacillus cereus; assay: Antimicrobial activity against Bacillus cereus ATCC 11778 by broth dilution method; assay type: functional; method in brief: as §2
[7] = system: Staphylococcus aureus; assay: Antimicrobial activity against methicillin-resistant Staphylococcus aureus N229 by broth dilution method; assay type: functional; method in brief: as §1
[8] = system: Staphylococcus aureus; assay: Antimicrobial activity against methicillin-resistant Staphylococcus aureus isolate 1110301981 by broth dilution method; assay type: functional; method in brief: as §1
[9] = Therapeutic index, concentration required to achieve 100% hemolysis in erythrocyte to MIC for Escherichia coli ATCC 25922; details: erythrocytes
Method in brief: (§3)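 Therapeutic index was taken as the concentration for 100% haemolysis divided by MIC for the given strain.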

[10] = system: Pseudomonas aeruginosa; assay: Antimicrobial activity against Pseudomonas aeruginosa ATCC 27853 by broth dilution method; assay type: functional; method in brief: as §2
[11] = Therapeutic index, concentration required to achieve 100% hemolysis in erythrocyte to MIC for Staphylococcus aureus ATCC 29213; details: erythrocytes; read-out: Ratio; method in brief: as §3
[12] = system: Staphylococcus aureus; assay: Antimicrobial activity against methicillin-resistant Staphylococcus aureus ATCC 49775 by broth dilution method; assay type: functional; method in brief: as §1
[13] = Toxicity in Erythrocyte assessed as concentration required to achieve 100% hemolysis after 4 hrs; assay type: cell-based
Method in brief: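 Heparinized fresh blood was centrifuged (1000g, 10 min, 10 °C). Erythrocytes were washed three times in 0.85% saline and diluted to a 1/25 packed volume. Peptides were prepared as a 1.5 mM stock in 30% DMSO/0.5 mM saline and serially two-fold diluted in triplicate rows. 1% Triton-X served as the full-lysis control. Incubation was 37 °C for 4 h, then centrifugation; supernatant was read. Value is the concentration giving 100% lysis.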

[14] = system: Enterococcus faecalis; assay: Antimicrobial activity against Enterococcus faecalis ATCC 29212 by broth dilution method; assay type: functional; method in brief: as §2
[15] = system: Staphylococcus aureus; assay: Antimicrobial activity against community acquired methicillin-resistant Staphylococcus aureus isolate 1110301146 by broth dilution method; assay type: functional; method in brief: as §1

| Compound | MIC [1] | MIC [2] | MIC [3] | MIC [4] | MIC [5] | MIC [6] | MIC [7] | MIC [8] | selectivity ratio [9] | MIC [10] | selectivity ratio [11] | MIC [12] | Activity [13] | MIC [14] | MIC [15] |
| --- | --- | --- | --- | --- | --- | --- | --- | --- | --- | --- | --- | --- | --- | --- | --- |
| NCCC[C@@H]1NC(=O)[C@H](CC23CC4CC(CC(C4)C2)C3)NC(=O)[C@H](CCCN)NC(=O)[C@H](C23CC4CC(CC(C4)C2)C3)NC(=O)[C@H](CCCN)NC(=O)[C@@H]2CCCN2C(=O)[C@@H](Cc2ccccc2)NC(=O)[C@H](CCCN)NC(=O)[C@H](CC23CC4CC(CC(C4)C2)C3)NC(=O)[C@H](CCCN)NC(=O)[C@H](C23CC4CC(CC(C4)C2)C3)NC(=O)[C@H](CCCN)NC(=O)[C@@H]2CCCN2C(=O)[C@@H](Cc2ccccc2)NC1=O | 32 µg/mL (≈ 16.3 µM) | 32 µg/mL (≈ 16.3 µM) | 64 µg/mL (≈ 32.5 µM) | 32 µg/mL (≈ 16.3 µM) | 64 µg/mL (≈ 32.5 µM) | 2 µg/mL (≈ 1.02 µM) | 32 µg/mL (≈ 16.3 µM) | 32 µg/mL (≈ 16.3 µM) | 0.12 | 64 µg/mL (≈ 32.5 µM) | 0.1 | 32 µg/mL (≈ 16.3 µM) | 7.8 µM | 32 µg/mL (≈ 16.3 µM) | 32 µg/mL (≈ 16.3 µM) |
| CC(C)C[C@@H]1NC(=O)[C@H](CCCCN)NC(=O)[C@H](C(C)C)NC(=O)[C@@H]2CCCN2C(=O)[C@@H](Cc2ccc(O)cc2)NC(=O)[C@H](CC(C)C)NC(=O)[C@H](CCCCN)NC(=O)[C@H](C(C)C)NC(=O)[C@H](CCCCN)NC(=O)[C@H](CC(C)C)NC(=O)[C@@H]2CCCN2C(=O)[C@@H](Cc2ccc(O)cc2)NC(=O)[C@H](C(C)C)NC(=O)[C@H](CCCCN)NC1=O (cyclo(KLKV[dY]PLKVKL[dY]PV)) | – | – | – | – | – | – | – | – | – | – | – | – | 3.9 µM | – | – |
| CC(C)C[C@@H]1NC(=O)[C@H](CCCN)NC(=O)[C@H](C(C)C)NC(=O)[C@@H]2CCCN2C(=O)[C@@H](Cc2ccccc2)NC(=O)[C@H](CC(C)C)NC(=O)[C@H](CCCN)NC(=O)[C@H](C(C)C)NC(=O)[C@H](CCCN)NC(=O)[C@H](CC(C)C)NC(=O)[C@@H]2CCCN2C(=O)[C@@H](Cc2ccccc2)NC(=O)[C@H](C(C)C)NC(=O)[C@H](CCCN)NC1=O (cyclo(L[Orn]V[Orn]L[dF]PV[Orn]L[Orn]V[dF]P)) | – | 8 µg/mL (≈ 5.06 µM) | 16 µg/mL (≈ 10.1 µM) | – | 64 µg/mL (≈ 40.5 µM) | 4 µg/mL (≈ 2.53 µM) | – | – | 0.1 | 32 µg/mL (≈ 20.2 µM) | 0.2 | – | 3.9 µM | 8 µg/mL (≈ 5.06 µM) | – |
| CC(C)C[C@@H]1NC(=O)[C@H](CCCCN)NC(=O)[C@H](C(C)C)NC(=O)[C@@H]2CCCN2C(=O)[C@@H](Cc2ccc(O)cc2)NC(=O)[C@H](CC(C)C)NC(=O)[C@H](CCCCN)NC(=O)[C@H](C(C)C)NC(=O)[C@H](CCCCN)NC(=O)[C@H](CC(C)C)NC(=O)[C@@H]2CCCN2C(=O)[C@@H](Cc2ccc(O)cc2)NC(=O)[C@H](C(C)C)NC(=O)[C@H](CCCCN)NC1=O (cyclo(VKLKV[dY]PLKVKL[dY]P)) | – | 64 µg/mL (≈ 38.3 µM) | > 64 µg/mL | – | > 64 µg/mL | 32 µg/mL (≈ 19.2 µM) | – | – | – | > 64 µg/mL | – | – | – | 32 µg/mL (≈ 19.2 µM) | – |
| NCCC[C@@H]1NC(=O)[C@H](C23CC4CC(CC(C4)C2)C3)NC(=O)[C@H](CCCN)NC(=O)[C@@H]2CCCN2C(=O)[C@@H](Cc2ccccc2)NC(=O)[C@H](CCCN)NC(=O)[C@H](C23CC4CC(CC(C4)C2)C3)NC(=O)[C@H](CCCN)NC(=O)[C@@H]2CCCN2C(=O)[C@@H](Cc2ccccc2)NC1=O (cyclo([Orn][dF]P[Orn][Gly(1-adamantyl)][Orn][dF]P[Orn][Gly(1-adamantyl)])) | – | 4 µg/mL (≈ 3.01 µM) | 8 µg/mL (≈ 6.03 µM) | 8 µg/mL (≈ 6.03 µM) | 16 µg/mL (≈ 12.1 µM) | 8 µg/mL (≈ 6.03 µM) | 8 µg/mL (≈ 6.03 µM) | 8 µg/mL (≈ 6.03 µM) | 62.5 | 8 µg/mL (≈ 6.03 µM) | 62.5 | – | 500 µM | 8 µg/mL (≈ 6.03 µM) | 8 µg/mL (≈ 6.03 µM) |
